According to ChEMBL document CHEMBL1765012, “Novel interactions of fluorinated nucleotide derivatives targeting orotidine 5'-monophosphate decarboxylase” (J Med Chem, 2011):
Calls of active or inactive are those of the source. No cut-off for these calls is given here.

Columns and labels:
CHO = assay: Cytotoxicity against CHO cells; type: cell-based; settings: Cricetulus griseus
[1] = Cytotoxicity against human OCI-AML1 cells; type: functional, cell-based
Plasmodium falciparum = assay: Antimalarial activity against Plasmodium falciparum 3D7; type: functional, organism-based
[2] = biological target: Orotidine 5'-phosphate decarboxylase (Methanobacterium thermoautotrophicum) (UniProt O26232); assay: Covalent binding affinity to Methanobacterium thermoautotrophicum 5'-monophosphate decarboxylase by mass spectroscopy analysis; settings: Methanothermobacter thermautotrophicus
Chain of Orotidine 5'-phosphate decarboxylase (Methanobacterium thermoautotrophicum) (O26232 whole entry, looked up): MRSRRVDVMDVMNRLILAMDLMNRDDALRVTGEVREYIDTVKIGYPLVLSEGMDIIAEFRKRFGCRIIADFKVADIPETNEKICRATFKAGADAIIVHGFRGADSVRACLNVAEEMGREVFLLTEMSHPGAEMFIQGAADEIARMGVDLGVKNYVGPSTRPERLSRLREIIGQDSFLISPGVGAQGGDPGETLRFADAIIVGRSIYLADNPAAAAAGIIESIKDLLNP
Outline: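 Mt ODCase incubated overnight at room temperature with inhibitor (25 mM, in the dark; or 388 mM with 200 μM enzyme) in 50 mM Tris pH 7.5, 20 mM DTT, 40 mM NaCl. Enzyme mass measured by mass spectrometry against an inhibitor-free control; covalent adduct taken from a mass increase over native enzyme.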

[3] = biological target: Orotidine 5'-phosphate decarboxylase (Methanobacterium thermoautotrophicum, UniProt O26232); assay: Irreversible inhibition of Methanobacterium thermoautotrophicum 5'-monophosphate decarboxylase
Chain of Orotidine 5'-phosphate decarboxylase (O26232 whole entry): as the sequence (O26232 whole entry, looked up) above

Compound | IC50 (Plasmodium falciparum) [µM] | Ki [3] [µM] | IC50 (CHO) [µM] | IC50 [1] [µM] | Activity [2]
N#Cc1cn([C@@H]2O[C@H](CO)[C@@H](O)[C@H]2F)c(=O)[nH]c1=O | 1090 | – | > 1000 | > 50 | –
O=c1cc(I)n([C@@H]2O[C@H](CP(=O)(O)O)[C@@H](O)[C@H]2F)c(=O)[nH]1 | – | – | – | – | Active
[N-]=[N+]=Nc1cc(=O)[nH]c(=O)n1[C@@H]1O[C@H](CO)[C@@H](O)[C@H]1F | > 1000 | – | > 2000 | > 50 | –
[N-]=[N+]=Nc1cc(=O)[nH]c(=O)n1[C@@H]1O[C@H](COP(=O)(O)O)[C@@H](O)[C@H]1F | – | 1200 | – | – | Active

Second part, led by results:

IC50 (Plasmodium falciparum) [µM] | Ki [3] [µM] | Compound | IC50 (CHO) [µM] | IC50 [1] [µM] | Activity [2]
> 6000 | – | O=c1cc(I)n([C@@H]2O[C@H](CO)[C@@H](O)[C@H]2F)c(=O)[nH]1 | 1360 | > 50 | –
> 2000 | – | NC(=O)c1cc(=O)[nH]c(=O)n1[C@@H]1O[C@H](CO)[C@@H](O)[C@H]1F | > 1000 | > 50 | –
> 1000 | – | N#Cc1cc(=O)[nH]c(=O)n1[C@@H]1O[C@H](CO)[C@@H](O)[C@H]1F | > 600 | > 50 | –
